Data reported in ChEMBL document CHEMBL4619802, “Discovery and Characterization of Pure RhlR Antagonists against Pseudomonas aeruginosa Infections” (J Med Chem, 2020).
Active and inactive are the calls of the source. The calls are words filed in the database; no cut-off is given here.

How the values were obtained:
[1] = target: T1, HTH-type quorum-sensing regulator RhlR (Pseudomonas aeruginosa (strain ATCC 15692 / PAO1 / 1C / PRS 101 / LMG12228)) (UniProt P54292); assay: Modulation of RhlR in Pseudomonas aeruginosa assessed as inhibition of biofilm formation at 100 uM incubated for 24 hrs under static condition by crystal violet staining based assay relative to control; parameters: scale not given: the % may be the effect or the level left
T1 sequence (whole entry): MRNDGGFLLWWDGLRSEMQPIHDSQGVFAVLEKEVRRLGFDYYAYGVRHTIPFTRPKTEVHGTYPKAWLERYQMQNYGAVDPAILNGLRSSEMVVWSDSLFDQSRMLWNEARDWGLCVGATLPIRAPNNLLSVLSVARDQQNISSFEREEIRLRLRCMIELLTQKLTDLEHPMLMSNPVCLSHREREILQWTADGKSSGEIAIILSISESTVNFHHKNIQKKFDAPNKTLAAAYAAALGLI
In short: (§1)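 P. aeruginosa overnight culture (OD595 1.0) diluted 1:20 in AB medium (pH 7.5, 1% glucose, casamino acids, arginine) with compound, in borosilicate bottles, 37 °C for 24 h without shaking. Growth taken as OD595 of the suspended culture. Attached cells washed twice with PBS, stained with 0.1% crystal violet for 10 min, dye eluted in ethanol and read at 545 nm.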

[2] = target: T1, HTH-type quorum-sensing regulator RhlR (Pseudomonas aeruginosa (strain ATCC 15692 / PAO1 / 1C / PRS 101 / LMG12228)); assay: Agonist activity at Pseudomonas aeruginosa RhlR expressed in Escherichia coli DH5alpha assessed as relative protein activity at 100 uM incubated for 1.5 hrs by luminescence reporter gene assay relative to control
[3] = target: T2, Transcriptional activator protein LasR (Pseudomonas aeruginosa (strain ATCC 15692 / PAO1 / 1C / PRS 101 / LMG12228)) (UniProt P25084); assay: Antagonist activity at Pseudomonas aeruginosa LasR expressed in Escherichia coli DH5alpha at 0.1 to 10 uM incubated for 1.5 hrs by luminescence reporter gene assay
T2 sequence (whole entry): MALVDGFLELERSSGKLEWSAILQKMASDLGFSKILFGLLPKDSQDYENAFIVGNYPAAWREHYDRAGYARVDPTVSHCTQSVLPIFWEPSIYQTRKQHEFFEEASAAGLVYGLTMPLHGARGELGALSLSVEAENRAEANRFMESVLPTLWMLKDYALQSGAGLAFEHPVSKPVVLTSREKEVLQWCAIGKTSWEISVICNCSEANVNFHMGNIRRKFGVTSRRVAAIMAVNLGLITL

[4] = target: T3, Transcriptional regulator MvfR (Pseudomonas aeruginosa PA14) (UniProt A0A072ZLE6); assay: Agonist activity at Pseudomonas aeruginosa PqsR expressed in Escherichia coli DH5alpha at 0.1 to 10 uM incubated for 1.5 hrs by luminescence reporter gene assay
T3 sequence (whole entry): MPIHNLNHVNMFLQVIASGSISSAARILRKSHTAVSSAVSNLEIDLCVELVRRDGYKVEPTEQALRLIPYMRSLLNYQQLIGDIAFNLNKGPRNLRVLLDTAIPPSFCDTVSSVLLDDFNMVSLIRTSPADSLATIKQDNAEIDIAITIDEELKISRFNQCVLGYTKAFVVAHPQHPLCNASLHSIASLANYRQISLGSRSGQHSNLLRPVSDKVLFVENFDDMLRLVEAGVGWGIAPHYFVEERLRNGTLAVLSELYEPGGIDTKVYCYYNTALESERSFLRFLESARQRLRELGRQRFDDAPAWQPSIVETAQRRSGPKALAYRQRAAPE

[5] = test system: Pseudomonas aeruginosa; assay: Downregulation of rhlA expression in biofilm of Pseudomonas aeruginosa at 10 uM after 24 hrs by RT-qPCR analysis relative to control; type: functional
In short: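 P. aeruginosa (OD595 1.0) diluted 1:20 in AB medium with compound in borosilicate bottles, 37 °C for 24 h. Total RNA extracted from biofilm cells and run by SYBR RT-qPCR with QS-gene primers. Cycling: 95 °C 10 s, then 40 cycles of 95 °C 10 s and 60 °C 10 s.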

[6] = target: T1, HTH-type quorum-sensing regulator RhlR (Pseudomonas aeruginosa (strain ATCC 15692 / PAO1 / 1C / PRS 101 / LMG12228)); assay: Modulation of RhlR in Pseudomonas aeruginosa assessed as inhibition of biofilm formation at 10 uM incubated for 24 hrs under static condition by crystal violet staining based assay relative to control; parameters: scale not given: the % may be the effect or the level left; in short: as §1
[7] = target: T3, Transcriptional regulator MvfR (Pseudomonas aeruginosa PA14); assay: Antagonist activity at Pseudomonas aeruginosa PqsR expressed in Escherichia coli DH5alpha at 0.1 to 10 uM incubated for 1.5 hrs by luminescence reporter gene assay
[8] = target: T2, Transcriptional activator protein LasR (Pseudomonas aeruginosa (strain ATCC 15692 / PAO1 / 1C / PRS 101 / LMG12228)); assay: Agonist activity at Pseudomonas aeruginosa LasR expressed in Escherichia coli DH5alpha at 0.1 to 10 uM incubated for 1.5 hrs by luminescence reporter gene assay
[9] = target: T1, HTH-type quorum-sensing regulator RhlR (Pseudomonas aeruginosa (strain ATCC 15692 / PAO1 / 1C / PRS 101 / LMG12228)); assay: Antagonist activity at Pseudomonas aeruginosa RhlR expressed in Escherichia coli DH5alpha assessed as relative protein activity at 100 uM incubated for 1.5 hrs in presence of N-butyryl-L-homoserine lactone by luminescence reporter gene assay relative to control; parameters: scale not given: the % may be the effect or the level left
In short: (§2)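 E. coli DH5α sdiA mutant carrying RhlR and rhlA::lacZ plasmids, at OD595 0.3 in LB. Compound given with BHL (10 µM per footnote) and 0.4% arabinose, 37 °C for 1.5 h.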

[10] = target: T1, HTH-type quorum-sensing regulator RhlR (Pseudomonas aeruginosa (strain ATCC 15692 / PAO1 / 1C / PRS 101 / LMG12228)); assay: Antagonist activity at RhlR in Pseudomonas aeruginosa assessed as rhamnolipid production at 10 uM incubated for 24 hrs by Orcinol staining based assay relative to control; parameters: scale not given: the % may be the effect or the level left
[11] = target: T1, HTH-type quorum-sensing regulator RhlR (Pseudomonas aeruginosa (strain ATCC 15692 / PAO1 / 1C / PRS 101 / LMG12228)); assay: Modulation of RhlR in Pseudomonas aeruginosa assessed as biofilm formation at 10 uM incubated for 24 hrs under static condition by crystal violet staining based assay relative to control
[12] = target: T1, HTH-type quorum-sensing regulator RhlR (Pseudomonas aeruginosa (strain ATCC 15692 / PAO1 / 1C / PRS 101 / LMG12228)); assay: Antagonist activity at RhlR in Pseudomonas aeruginosa assessed as rhamnolipid production at 100 uM incubated for 24 hrs by Orcinol staining based assay relative to control; parameters: scale not given: the % may be the effect or the level left
[13] = test system: Pseudomonas aeruginosa; assay: Antibacterial activity against Pseudomonas aeruginosa assessed as bacterial growth at 100 uM incubated for 24 hrs relative to control; type: functional; in short: as §1
[14] = target: T1, HTH-type quorum-sensing regulator RhlR (Pseudomonas aeruginosa (strain ATCC 15692 / PAO1 / 1C / PRS 101 / LMG12228)); assay: Agonist activity at Pseudomonas aeruginosa RhlR expressed in Escherichia coli DH5alpha assessed as relative protein activity at 1000 uM incubated for 1.5 hrs by luminescence reporter gene assay relative to control
[15] = test system: Pseudomonas aeruginosa; assay: Antibacterial activity against Pseudomonas aeruginosa assessed as bacterial growth at 10 uM incubated for 24 hrs relative to control; type: functional; in short: as §1
[16] = target: T1, HTH-type quorum-sensing regulator RhlR (Pseudomonas aeruginosa (strain ATCC 15692 / PAO1 / 1C / PRS 101 / LMG12228)); assay: Modulation of RhlR in Pseudomonas aeruginosa assessed as biofilm formation at 100 uM incubated for 24 hrs under static condition by crystal violet staining based assay relative to control
[17] = target: T1, HTH-type quorum-sensing regulator RhlR (Pseudomonas aeruginosa (strain ATCC 15692 / PAO1 / 1C / PRS 101 / LMG12228)); assay: Antagonist activity at Pseudomonas aeruginosa RhlR expressed in Escherichia coli DH5alpha assessed as relative protein activity at 10 uM incubated for 1.5 hrs in presence of N-butyryl-L-homoserine lactone by luminescence reporter gene assay relative to control; parameters: scale not given: the % may be the effect or the level left; in short: as §2

| Activity [1] [%] | Activity [2] [%] | Activity [3] | Activity [4] | Activity [6] [%] | Activity [7] | Activity [8] | Activity [9] [%] | Activity [10] [%] | Activity [11] [%] | Activity [12] [%] | Activity [14] [%] | Activity [16] [%] | Activity [17] [%] | SMILES | Activity [5] | Activity [13] [%] | Activity [15] [%] |
| --- | --- | --- | --- | --- | --- | --- | --- | --- | --- | --- | --- | --- | --- | --- | --- | --- | --- |
| 29 to 53 | 3 to 4 | inactive | inactive | 14 to 32 | inactive | inactive | 54 to 69 |  |  |  |  |  |  | CCCC(O)CC(=O)CCc1ccc(O)c(OC)c1 (centres undefined) | 65 - 79% |  |  |
|  | 3 |  |  |  |  |  | 17 | 60 | 71 | 58 | 5 | 56 | 39 | CCCCCC(=O)C#Cc1ccc(F)c(F)c1 |  | 88 | 100 |
|  | 4 |  |  |  |  |  | 65 | 73 | 82 | 57 | 5 | 65 | 73 | CCCC(O)CC(=O)/C=C/c1ccc(O)c(OC)c1 (centres undefined) |  | 95 | 102 |
